ARNT-TACC3 inh = disruptors of human ARNT/TACC3 interaction. Q9Y6A5. AlphaScreen His-ARNT PAS-B/GST-TACC3 binding, luminescence; TACC3 fragment carries E629A point mutation. inhibition, % at 9.99 µM. 390,000 compounds, 0.66% hits;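 active means mean inhibition of replicates at least 50% and at least half of replicates each reaching 50%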;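 further: 0% = complete ARNT plus TACC3 wells and 100% = ARNT alone without TACC3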
SR-BI HDL uptake = mouse SR-BI HDL lipid transfer inhibition. ldlA[mSR-BI] CHO cells, DiI-HDL uptake fluorescence, 3 h. inhibition, % at 12.5 µM. 320,000 compounds, 0.96% hits;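 active means mean replicate inhibition of at least 70% and a set share of replicates each scoring 70 or more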;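 further: 0% = median of neutral control wells and 100% = median of positive control wells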
Target sequence (Q61009 whole entry, looked up): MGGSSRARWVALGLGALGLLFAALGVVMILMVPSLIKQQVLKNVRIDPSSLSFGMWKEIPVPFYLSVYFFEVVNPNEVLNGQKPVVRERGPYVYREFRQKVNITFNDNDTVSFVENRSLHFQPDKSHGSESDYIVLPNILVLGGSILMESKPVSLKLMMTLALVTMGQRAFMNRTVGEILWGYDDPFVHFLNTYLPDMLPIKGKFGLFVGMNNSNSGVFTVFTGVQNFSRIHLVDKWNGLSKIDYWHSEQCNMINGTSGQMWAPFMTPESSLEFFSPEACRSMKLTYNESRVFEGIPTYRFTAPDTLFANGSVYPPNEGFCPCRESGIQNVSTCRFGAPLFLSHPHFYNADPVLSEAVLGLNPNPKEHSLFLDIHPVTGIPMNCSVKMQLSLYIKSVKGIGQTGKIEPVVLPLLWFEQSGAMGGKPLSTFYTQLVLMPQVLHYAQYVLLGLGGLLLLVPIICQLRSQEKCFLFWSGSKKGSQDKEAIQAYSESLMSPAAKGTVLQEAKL
NSD2 HMT inh = inhibitors of human histone methyltransferase NSD2; inhibition, % at 12.5 µM; 310,000 compounds, 0.54% hits; NSD2 peptide methylation, AlphaScreen, 120 min; in the data active means inhibition above about 50%
SR-BI DiI-HDL act = activators of SR-BI mediated HDL lipid uptake; 320,000 compounds, 0.096% hits; AID 504775; activation, % at 12.5 µM; CHO ldlA[mSR-BI] cells, DiI-HDL uptake fluorescence, 3 h; 100 = double the neutral-control signal;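 active means mean replicate activation of at least 60% and every replicate at or above 60%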;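 further: 0% = median plate neutral-control signal and 100% = twice that signal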
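Test system: SR-BI-overexpressing, LDLR-lacking CHO cells. Measured by: DiI fluorescence, bottom read. Medium: Ham's F12 with 0.5% BSA, HEPES 25 mM, pH 7.4. Timing: 3 h uptake period with compound, 37 °C.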
HGIII-sPLA2 inh = Inhibits HGIII-sPLA2 liposome hydrolysis, primary screen | Q9NZ20 | QFRET BODIPY PC-A2 liposome hydrolysis, fluorescence | inhibition, % at 12.2 µM | 370,000 compounds, 0.56% hits;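 active means inhibition above mean plus 3 SD of compounds lying within the high and low control bounds, cut at about 19% in these data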;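 further: 0% = median of test compound wells and 100% = no enzyme DMSO wells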
XiGFP reactiv = activators of X-chromosome reactivation in mouse fibroblasts. XiGFP mouse fibroblasts, % GFP-positive cells imaging, 3 d; cells co-treated with 5-aza-dC sensitizer; scaled so ellipticine positive control = 100%. activation, % at 7.58 µM. 360,000 compounds, 0.055% hits;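 active means mean normalized replicate activation at least 10% and every replicate at or above 10%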;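 further: 0% = median of on-plate neutral control wells and 100% = ellipticine 6 µM median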
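System: SV40-immortalized XiGFP fibroblast cells, line 68-5-11 / Incubation: 3-day compound exposure, then 15 min fixation at room temperature / Compound: single concentration per compound, delivered by pin transfer / Buffer or medium: DMEM plus 5-aza-dC sensitizer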
AlphaScreen art = interferes with AlphaScreen signal, flagging NSD2 false positives | shares compounds with NSD2 HMT inh | AlphaScreen artifact counterscreen, preloaded methylated H4 peptide | AC35, µM (highest dose often 10 µM), for inactives: top-dose activity change, negative = signal loss | 1,500 compounds, 9.4% hits; call rule not given here
* marks the source's active call; other numbers are inactive results. Hits are enriched below; roughly 2% of the tested compounds scored in any of these assays.

`COc1cccc(=O)c2c(C)n(-c3ccc(C(=O)O)cc3)c(C)c12` gave ARNT-TACC3 inh 1.0, SR-BI HDL uptake -11.8, NSD2 HMT inh 78.7*, SR-BI DiI-HDL act 11.8, HGIII-sPLA2 inh -7.0, XiGFP reactiv 0.2 and AlphaScreen art -7.9%.
COc1ccc2c(c1)c1nc3ccccc3nc1n2CCn1c(=O)oc2ccccc21 was read as ARNT-TACC3 inh 6.2, SR-BI HDL uptake 67.0, NSD2 HMT inh 57.9*, SR-BI DiI-HDL act -67.0, HGIII-sPLA2 inh 8.2 and AlphaScreen art -0.1%.
`CC(C)(C)c1cc(C(=S)N2CCCC2)cc(C(C)(C)C)c1O` gave ARNT-TACC3 inh 7.7, SR-BI HDL uptake 30.1, NSD2 HMT inh 9.7, SR-BI DiI-HDL act -30.1, HGIII-sPLA2 inh 18.1 and XiGFP reactiv 0.0.
Screening Cc1cc(C)c(S(=O)(=O)/N=C2\C=C(NS(=O)(=O)c3ccccc3)C(=O)c3ccccc32)c(C)c1 returned ARNT-TACC3 inh -5.9, SR-BI HDL uptake 1.0, NSD2 HMT inh 43.9, SR-BI DiI-HDL act -1.0, HGIII-sPLA2 inh -0.8 and XiGFP reactiv -0.1.
For CCOC(=O)[C@]12CCCC=C1N(Cc1ccc(Cl)cc1Cl)C(=O)[C@H](CC(=O)NCCCN1CCCC1=O)C2 the results were HGIII-sPLA2 inh -7.2 and XiGFP reactiv 0.4.
Cc1ccc(C)c(S(=O)(=O)N2CCCOC2CNC(=O)C(=O)NCc2cccnc2)c1 (configuration not stated) was read as SR-BI HDL uptake 24.7, NSD2 HMT inh 58.0*, SR-BI DiI-HDL act -24.7, HGIII-sPLA2 inh 4.4, XiGFP reactiv -0.1 and AlphaScreen art 2.0%.
`Cn1c(=O)c2c(-c3ccccc3)n(Cc3cccnc3)cc2n(C)c1=O` gave ARNT-TACC3 inh 0.0, SR-BI HDL uptake -14.2, NSD2 HMT inh 52.7*, SR-BI DiI-HDL act 14.2, HGIII-sPLA2 inh -3.7 and AlphaScreen art -3.7%.
`CC1CCCCC12NC(=O)N(CC(=O)NC(=O)NCc1ccco1)C2=O` (configuration not stated) gave ARNT-TACC3 inh -25.9, SR-BI HDL uptake -7.1, NSD2 HMT inh 121.3*, SR-BI DiI-HDL act 7.1, HGIII-sPLA2 inh -0.8 and AlphaScreen art 4.7%.
For O=C(CCCN1C(=O)/C(=C/c2cccs2)SC1=S)Nc1ccc(O)c(C(=O)O)c1 the results were NSD2 HMT inh 53.1* and AlphaScreen art -13.6%.
Cc1ccc(S(=O)(=O)c2ccc(Cl)cc2)cc1S(=O)(=O)N1CCOCC1 was read as ARNT-TACC3 inh -2.4, SR-BI HDL uptake -3.8, NSD2 HMT inh 116.3*, SR-BI DiI-HDL act 3.8, HGIII-sPLA2 inh -0.7 and AlphaScreen art 1.0%.
For COC1=C(Nc2ccc(OC)cc2)C(=O)c2ccccc2C1=O the results were ARNT-TACC3 inh 52.6*, SR-BI HDL uptake 9.5, NSD2 HMT inh 65.6*, SR-BI DiI-HDL act -9.5, HGIII-sPLA2 inh 15.5, XiGFP reactiv -0.2 and AlphaScreen art 5.5µM*.
NC(=S)NN=Cc1ccc(-c2ccc(S(=O)(=O)Nc3ncccn3)cc2)o1 was read as ARNT-TACC3 inh 16.6, SR-BI HDL uptake 5.4, NSD2 HMT inh 144.6*, SR-BI DiI-HDL act -5.4, HGIII-sPLA2 inh -9.9, XiGFP reactiv -0.1 and AlphaScreen art -7.7%.
CCN(CC)S(=O)(=O)c1ccc(-c2cn3cc(Cl)ccc3n2)cc1 was read as ARNT-TACC3 inh -4.3, SR-BI HDL uptake 14.7, NSD2 HMT inh 76.8*, SR-BI DiI-HDL act -14.7, HGIII-sPLA2 inh -1.6, XiGFP reactiv 0.0 and AlphaScreen art 1.8%.
For Cc1nnc(SCc2ccccc2Cl)n(N)c1=O the results were ARNT-TACC3 inh 0.9, SR-BI HDL uptake 25.4, NSD2 HMT inh -2.5, SR-BI DiI-HDL act -25.4, HGIII-sPLA2 inh -1.7 and XiGFP reactiv 0.0.
CCCCN(CC)CCNC(=O)CN(C)S(=O)(=O)c1ccc2c(c1)c(=O)n(C)c(=O)n2C was read as ARNT-TACC3 inh -1.9, SR-BI HDL uptake -18.6, NSD2 HMT inh 60.9*, SR-BI DiI-HDL act 18.6, HGIII-sPLA2 inh 3.0 and AlphaScreen art -3.9%.
COc1ccc(C2CC(c3ccc(Cl)cc3)=NN2C(C)=O)cc1 (configuration not stated) was read as ARNT-TACC3 inh 0.0, SR-BI HDL uptake -1.2, NSD2 HMT inh 54.5*, SR-BI DiI-HDL act 1.2, HGIII-sPLA2 inh 6.6, XiGFP reactiv 0.1 and AlphaScreen art -4.2%.
Screening O=C(/C=C/c1cccs1)NNC(=O)c1cccc([N+](=O)[O-])c1 returned ARNT-TACC3 inh 3.0, SR-BI HDL uptake -16.2, NSD2 HMT inh 0.7, SR-BI DiI-HDL act 16.2, HGIII-sPLA2 inh 0.5 and XiGFP reactiv -0.1.
COCCN(C(=S)Nc1ccc(OC)c(Cl)c1)C1CCN(C(C)=O)CC1 was read as NSD2 HMT inh 0.3, HGIII-sPLA2 inh 18.6 and XiGFP reactiv 0.0.
`Cn1c(=O)cc(SCC(=O)N2CCOCC2)c2ccc(Cl)cc21` gave ARNT-TACC3 inh -4.6, SR-BI HDL uptake -4.2, NSD2 HMT inh 55.3*, SR-BI DiI-HDL act 4.2, HGIII-sPLA2 inh 4.0 and AlphaScreen art 0.0%.
`CCCCOc1ccc(-c2ncc(N)cn2)cc1` gave ARNT-TACC3 inh -7.0, SR-BI HDL uptake -312.7, NSD2 HMT inh 59.9*, SR-BI DiI-HDL act 312.7*, HGIII-sPLA2 inh 11.2, XiGFP reactiv 0.0 and AlphaScreen art -1.9%.
For C/C(=N\Nc1ccc(C(=O)c2c(C)cc3ccccn23)cc1[N+](=O)[O-])c1ccc(O)cc1 the results were ARNT-TACC3 inh -2.4, NSD2 HMT inh -2.1, HGIII-sPLA2 inh 0.6 and XiGFP reactiv 0.2.
For CCOC(=O)CC(NS(=O)(=O)c1ccc2[nH]cc(C(=O)O)c(=O)c2c1)c1ccc(OCC)c(OC)c1 (configuration not stated) the results were ARNT-TACC3 inh 4.1, NSD2 HMT inh 68.3*, HGIII-sPLA2 inh 1.5, XiGFP reactiv 0.0 and AlphaScreen art -0.8%.
For CCCC(CCC(=O)Nc1cccc([N+](=O)[O-])c1)C(=O)O (configuration not stated) the results were ARNT-TACC3 inh -3.4, SR-BI HDL uptake -6.3, NSD2 HMT inh 83.4*, SR-BI DiI-HDL act 6.3, HGIII-sPLA2 inh 1.2, XiGFP reactiv -0.1 and AlphaScreen art -0.6%.
`CCNCc1cc(Cl)c(OCc2ccccc2)c(OCC)c1` gave ARNT-TACC3 inh -4.1, SR-BI HDL uptake 3.8, NSD2 HMT inh 48.6, SR-BI DiI-HDL act -3.8, HGIII-sPLA2 inh -7.7 and XiGFP reactiv -0.2.
CCCc1cn(CC[C@@H]2CC[C@@H](NC(=O)Nc3ccccc3F)[C@@H](CO)O2)nn1 was read as ARNT-TACC3 inh -14.2 and XiGFP reactiv 0.1.
`O=C1NC(=S)S/C1=C\c1cc2ccccc2nc1N1CCCCC1` gave ARNT-TACC3 inh 2.4, SR-BI HDL uptake -48.5, NSD2 HMT inh 83.3*, SR-BI DiI-HDL act 48.5, HGIII-sPLA2 inh -11.3, XiGFP reactiv 0.3 and AlphaScreen art -8.7%.
Cc1ccc(S(=O)(=O)N2[C@H](CC(=O)c3ccccc3)OC[C@@H]2C(C)C)cc1 was read as HGIII-sPLA2 inh -3.8 and XiGFP reactiv -0.1.

Screening data: PubChem, several laboratories
